Consider 6 compounds from publication PMC2913166 (Molecular pharmaceutics, 2009).

Data set [1] is described as follows: Absorption and fluorescence spectroscopy, quantum yield. Type of data set: physicochemical. Conditions: for λabs max / λem max / Quantum yield: 20% DMSO in water; for λabs max / λem max: room temperature; for Quantum yield: relative to ICG in DMSO, QY=0.12. The procedure, abridged: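 Test compounds dissolved in spectral-grade DMSO, diluted in 20% DMSO/water, and read at room temperature. Fluorescence was excited at 700 nm with 5 nm slits, keeping absorbance below 0.1. Molar absorptivity was averaged from three-point measurements at the absorption maximum. Quantum yield was taken relative to ICG in 100% DMSO. Probe in assay buffer was split: one half diluted with water to 1 mL, the other cleaved by caspase-3, then diluted likewise.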

A short description of data set [2]: Fluorescence lifetime measurement. It is filed as physicochemical. Particulars: 20% DMSO/water, excitation 773 nm, detection 820 nm, room temperature. Summed up:
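TCSPC used a 773 nm pulsed LED source at 1 MHz, with detection at 90°. Counts were binned at 6.88 ps/channel until the peak reached 10,000, on a 50 ns scale. Instrument response came from Rayleigh scatter of 0.03% Ludox-40. Decays in 20% DMSO/water were fitted to two exponentials, discarding components contributing <3%.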

The conditions of data set [3]: dissolved in 100% DMSO; reference value used for comparison; cited from earlier work.
The test system of data set [4] is A549 cells. Type of data set: cell-based, human. Conditions: 5 μM paclitaxel for 2 h; read out by fluorescence of 5. Summed up:
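A549 cells were grown in Ham's F12K with 10% FBS and penicillin/streptomycin at 37°C, 5% CO2, seeded at 1×10^5/well in chamber slides overnight. Cells were loaded with 10 μM probe using GeneJuice in Opti-MEM for 24 h at 37°C. Paclitaxel was given for 2 h at 37°C, then three PBS washes. NIR confocal imaging (785 nm laser) read mean cytoplasmic intensity (Ex/Em 785/805–830) in 12 cells; mean ± SD, t-test.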

The subject of data set [5] is caspase-3. Particulars: cited from earlier work; for Km: read-out: KM of standard substrate.
Data set [6] addresses T1, recombinant human caspase-3 (Homo sapiens, UniProt P42574).
T1 sequence (P42574 29-175 limits assumed): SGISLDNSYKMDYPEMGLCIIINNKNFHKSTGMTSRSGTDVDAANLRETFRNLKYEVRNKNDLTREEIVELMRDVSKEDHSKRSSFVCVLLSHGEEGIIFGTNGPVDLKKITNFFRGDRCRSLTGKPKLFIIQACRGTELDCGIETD
T1 sequence (P42574 176-277 limits assumed): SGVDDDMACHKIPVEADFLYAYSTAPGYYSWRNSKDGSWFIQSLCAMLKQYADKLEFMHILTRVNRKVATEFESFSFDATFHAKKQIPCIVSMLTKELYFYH
The experiment in a line: Caspase-3 enzyme kinetics of the NIR substrates. Type of data set: biochemical. Summed up: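 Active sites were titrated with Ac-DEVD-pNA (2.5–50 μM, 25°C, absorbance […] nm). Substrate (0.5–100 μM; DMSO stock) hydrolysis was followed by NIR fluorescence (ex 785/em 805 nm) over time. Linear slope ÷ complete-hydrolysis fluorescence × [S] gave vo, fitted to Michaelis–Menten. kcat/KM was computed; ± SEM.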

Several values for one entry are separate records, joined by “and”; a condition that tells them apart may be missing. Identical values can stand only once. Entries after “also recorded” stand apart in the source; their conditions may differ. K(Me2NCp) = not defined here; CbOH = not defined here

With `CC1(C)C(/C=C/C=C/C=C/C=C2/N(CCC(=O)O)c3ccc4ccccc4c3C2(C)C)=[N+](CCC(=O)[O-])c2ccc3ccccc3c21` [Compound 2, cypate, reference compound], in data set [1], the λabs max stood at 783 nm, the λem max is listed as 808 nm and the Quantum yield turned out to be 0.031. The Lifetime in data set [2] is on record as 0.25 ns.

Regarding `CC1(C)C(/C=C/C=C/C=C/C=C2\N(CCCCS(=O)(=O)O)c3ccc4ccccc4c3C2(C)C)=[N+](CCCCS(=O)(=O)[O-])c2ccc3ccccc3c21` [ICG, indocyanine green], the “Fluorescence quantum yield of the standard” value in data set [3] is 0.12.

On to `CC(=O)O[C@H]1C(=O)[C@@]2(C)[C@H]([C@H](OC(=O)c3ccccc3)[C@]3(O)C[C@H](OC(=O)[C@H](O)[C@@H](NC(=O)c4ccccc4)c4ccccc4)C(C)=C1C3(C)C)[C@]1(OC(C)=O)CO[C@@H]1C[C@@H]2O` [paclitaxel], for which the “Activation of caspase-3 in A549 cells” value in data set [4] is reported as “sufficient to activate caspase-3”.

For Ac-DEVD-AMC, in data set [5], the “kcat of standard substrate” value is 0.75 s⁻¹ and the Km is 9.7 µM.

Consider Ac-DEVD-pNA, for which, in data set [5], the “kcat of standard substrate” value was 2.4 s⁻¹ and the Km was 11 µM.

Turning to “AcGK(Me2NCp)-DEVD-APK(CbOH)-NH2 ({Ac-Gly-K(Me2NCp)}-DEVDAPK(CbOH)-NH2; reading uncertain; also: printed as AcGK(Me2NCp)-DEVD-APK(CbOH)-NH2) [Compound 5]”, in data set [6] (5 (0.5 to 100 μM) with caspase 3 (290 pM), 10 mM PIPES pH 7.4, 2 mM EDTA, 0.1% CHAPS, 5 mM DTT, triplicate, λex=785 nm, λem=805 nm, ± standard error of the mean, SEM), the “kcat (turnover number)” value turned out to be 1.02 ± 0.06 s⁻¹. The “Cleavage (hydrolysis) by caspase-3, in words” value in data set [6] (assay buffer pH 7.4, recombinant human caspase-3) was “cleaved more readily than 4; also recorded: readily cleaved”. The “kcat/KM (catalytic efficiency)” value in data set [6] (caspase-3, computed from kcat and KM) turned out to be 68000 M⁻¹ s⁻¹. Further, the Km in data set [6] (read-out: KM (Michaelis-Menten constant), 5 (0.5 to 100 μM) with caspase 3 (290 pM), 10 mM PIPES pH 7.4, 2 mM EDTA, 0.1% CHAPS, 5 mM DTT, triplicate, λex=785 nm, λem=805 nm, ± standard error of the mean, SEM) came to 15 ± 3 µM. In data set [1] (5 after enzymatic cleavage by caspase-3, diluted with water), the “Ratio F760/F810 of emission after cleavage” value is reported as 7.16. Further, in data set [1], the λabs max is 759 nm and 790 nm; the λem max came to 763 nm; the Quantum yield was less than 0.001.
